This is an account of results in the array DNA melting data of Ke et al. (doi:10.1101/2024.01.08.574731).

Series [1] can be described thus: folding enthalpy; higher = less favourable; fluorescence melt of hairpins on a sequencing array, two-state fit. To be noted: sodium 0.088 M. The gist of the method: (§1)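 Two-state fits, bootstrapped, provided melting temperature and folding enthalpy from Cy3 fluorescence normalised to pre-quench Cy3 and to control constructs. Library hairpins with annealed Cy3 and quencher oligos were imaged on a sequenced MiSeq flow cell in 50 mM Na-HEPES pH 8.0, 25 mM NaCl, at 2.5 °C intervals up to 60 °C. Four replicates were combined with inverse-variance weighting. A 9.35 °C upward shift was applied to fitted temperatures to match UV melts.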

The nature of series [2]: melting temperature; fluorescence melt of hairpins on a sequencing array, two-state fit, raised by 9.35 °C to match UV melts. To be noted: sodium 0.088 M. The method in brief:
as §1

Regarding GGTAGCGAAAGCTACACC ((((((....)))..))), the folding enthalpy in series [1] was -9.32 kcal/mol. In addition, the Tm in series [2] is 50.5 °C.

Turning to GGTAGCGAAAGCTCAACC ((((((....)))..))), the folding enthalpy in series [1] is -13.7 kcal/mol. The Tm in series [2] was 34.9 °C.

With GGTAGCGAAAGCTCTACC ((((((....)))..))), in series [1], the folding enthalpy is -16.4 kcal/mol. In addition, the Tm in series [2] is 38.1 °C.

As to GGTAGCGAAAGCTGACC ((((((....))).))), the folding enthalpy in series [1] is -17.2 kcal/mol. For the same sequence, the Tm in series [2] turned out to be 49.7 °C.

As to GGTAGCGGAAACGTTGCC ((.(.((....)).).)), the folding enthalpy in series [1] is -25.2 kcal/mol. Besides, the Tm in series [2] was 39.3 °C.

In the case of GGTAGGCGAAAGCCAACC (((.(((....))).))), the folding enthalpy in series [1] is -28.1 kcal/mol. Further, the Tm in series [2] stood at 57.6 °C.

Take GGTAGGCGAAAGCCACC (((.(((....)))))): the folding enthalpy in series [1] was -16 kcal/mol. Moreover, in series [2], the Tm came out at 58.2 °C.

As to GGTAGGGGAAACCCTACC (((((((....))))))), the folding enthalpy in series [1] is -44.1 kcal/mol. Besides, the Tm in series [2] was 64.6 °C.

With GGTAGTCCGAAAGGAACC (((..(((....)))))), the folding enthalpy in series [1] is -12.4 kcal/mol. In addition, the Tm in series [2] is 27.1 °C.

As for GGTAGTGGAAACACTGCC ((.((((....)))).)), the folding enthalpy in series [1] was -38.9 kcal/mol. The Tm in series [2] was determined as 53 °C.

In the case of GGTATAACGAAAGTTACC (((..(((....)))))), the folding enthalpy in series [1] is -13.7 kcal/mol. Further, the Tm in series [2] came to 37.8 °C.

On to GGTATACGAAAGTAGACC (((.(((....))).))), for which the folding enthalpy in series [1] is -50.9 kcal/mol. For the same sequence, in series [2], the Tm amounted to 52.1 °C.

Turning to GGTATAGGAAACCATACC (((((.(....).))))), the folding enthalpy in series [1] was -23.1 kcal/mol. In addition, the Tm in series [2] came out at 36.7 °C.

GGTATCGAAAGATAACC ((((((....))).))): the folding enthalpy in series [1] was -21.5 kcal/mol. The Tm in series [2] is 40.8 °C.

As to GGTATCGAAAGATACACC ((((((....)))..))), the folding enthalpy in series [1] is -11.8 kcal/mol. In addition, the Tm in series [2] was determined as 42.9 °C.

As for GGTATCGAAAGATACC ((((((....)))))), the folding enthalpy in series [1] was -43.2 kcal/mol. For the same sequence, the Tm in series [2] is 62.1 °C.

GGTATCGGAAACGATACC (((((((....))))))): in series [1], the folding enthalpy was -48.7 kcal/mol. Besides, the Tm in series [2] is 64 °C.

For GGTATCGGAAACGATGCC ((.((((....)))).)), the folding enthalpy in series [1] is -37.9 kcal/mol. Besides, the Tm in series [2] turned out to be 54.6 °C.

Turning to GGTATCGGAAACGGTACC ((((.((....)).)))), the folding enthalpy in series [1] was -40.6 kcal/mol. Further, in series [2], the Tm is 51.6 °C.

Turning to GGTATGACGAAAGTCACC (((..(((....)))))), in series [1], the folding enthalpy is -11.8 kcal/mol. Moreover, in series [2], the Tm came to 33.6 °C.

Turning to GGTATGCCGAAAGGCACC (((..(((....)))))), in series [1], the folding enthalpy is -9.19 kcal/mol. In series [2], the Tm was found to be 34.1 °C.

On to GGTATGCGAAAGCACACC (((.(((....))).))), for which the folding enthalpy in series [1] is -27.7 kcal/mol. For the same sequence, the Tm in series [2] stood at 49.7 °C.

On to GGTATGCGAAAGCAGACC (((.(((....))).))), for which the folding enthalpy in series [1] was -35.3 kcal/mol. In series [2], the Tm was 65.1 °C.

As for GGTATTCGAAAGAACACC (((.(((....))).))), in series [1], the folding enthalpy was -29.4 kcal/mol. For the same sequence, the Tm in series [2] stood at 39.3 °C.

On to GGTATTGGAAACGATACC (((((.(....).))))), for which the folding enthalpy in series [1] is -33.4 kcal/mol. Further, the Tm in series [2] is 44.4 °C.

As to GGTCAACGAAAGTTAACC (((.(((....))).))), the folding enthalpy in series [1] was -25 kcal/mol. Moreover, in series [2], the Tm was 39.3 °C.

Consider GGTCAAGGAAACTTGGCC ((.((((....)))).)), for which, in series [1], the folding enthalpy is -38.1 kcal/mol. In addition, the Tm in series [2] turned out to be 52.8 °C.

GGTCACACGAAAGTGACC (((..(((....)))))): the folding enthalpy in series [1] was -35.5 kcal/mol. In series [2], the Tm came to 58.2 °C.

For GGTCACCGAAAGGTTACC (((.(((....))).))), the folding enthalpy in series [1] is -27.2 kcal/mol. In addition, the Tm in series [2] amounted to 50.1 °C.

In the case of GGTCACGAAAGTGCACC ((((((....))).))), the folding enthalpy in series [1] was -28.3 kcal/mol. Besides, the Tm in series [2] turned out to be 52.5 °C.

Regarding GGTCACGGAAACATGACC (((((.(....).))))), the folding enthalpy in series [1] is -28.4 kcal/mol. The Tm in series [2] is 44.4 °C.

Regarding GGTCAGCGAAAGCTACC (((.(((....)))))), the folding enthalpy in series [1] was -16.7 kcal/mol. The Tm in series [2] amounted to 47.5 °C.

GGTCAGGGAAACCTGGCC ((.((((....)))).)): the folding enthalpy in series [1] is -42.2 kcal/mol. Besides, the Tm in series [2] is 57.5 °C.

Regarding GGTCAGGGAAACCTGGTC (..((((....))))..), the folding enthalpy in series [1] was -15.9 kcal/mol. In addition, the Tm in series [2] was 35.7 °C.

Consider GGTCATCGAAAGATCACC (((.(((....))).))), for which the folding enthalpy in series [1] was -30.2 kcal/mol. In addition, the Tm in series [2] came out at 35.7 °C.

Turning to GGTCATGGAAACGTGACC (((((.(....).))))), the folding enthalpy in series [1] was -52.9 kcal/mol. For the same sequence, in series [2], the Tm was found to be 53.6 °C.
